Assay results reported in ChEMBL document CHEMBL1123658, “1-(2-pyridinyl)piperazine derivatives with antianaphylactic, antibronchospastic, and mast cell stabilizing activities” (J Med Chem, 1987).

Experiments:
Rattus norvegicus [1] = experiment: Inhibition of mast cell degranulation was assessed in female albino rats at a dose of 29 umol/kg iv; assay type: functional
Cavia porcellus = experiment: Antibronchospatic activity determined by histamine stimulated bronchospasm inhibition in guinea pigs after(i.v.) administration; assay type: functional, Bronchiole
Summary of the method: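 Guinea pigs, Konzett–Rössler preparation. Bronchospasm was induced with histamine. Compound was given iv (1 mL/kg) 1 min before the agonist, dissolved in saline or saline with slight excess HCl or CH3SO3H (pH 3.5–4). Three doses were tested in duplicate, chosen to give 20–90% inhibition. ID75 was read graphically from log dose–response curves.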

Rattus norvegicus [2] = experiment: Rat PCA Test(50% inhibition of spot areas)in the female albino rats after (ip) administration in 10% aqueous acacia gum; value ranges from 57-105; assay type: functional; details: read-out: ID50 (the source's name)
Summary of the method: (§1)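 Female albino rats (200–250 g) received intradermal ventral injections of rat anti-egg-albumin antiserum; donors were raised with egg albumin im plus H. pertussis ip, and serum was taken at 12 days. 24 h later, compound was given ip in 10% acacia gum (10 mL/kg), 10 rats/group. Challenge 30 min later was iv 0.3% egg albumin plus 1% Evans blue. Blued areas were measured 30 min after challenge.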

Rattus norvegicus [3] = experiment: Rat PCA Test(50% inhibition of spot areas)in the female albino rats after oral administration in 10% aqueous acacia gum; assay type: functional; details: read-out: ID50 (the source's name)
Summary of the method: (§2)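 Female rats (200-250 g) were passively sensitized by ventral intradermal anti-egg-albumin antiserum. This was raised in rats by intramuscular 1% egg albumin plus ip H. pertussis vaccine, with serum taken at 12 days. After 24 h, groups of 10 were dosed orally with compound or vehicle (10 mL/kg). At 60 min, iv challenge used 0.3% egg albumin with 1% Evans blue. Blued areas were measured after 30 min.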

[4] = In vivo toxic effect was determined in mouse after intraperitoneal administration with 10% aqueous acacia gum; value ranges from 1.73-3.04; assay type: toxicity, organism-based; details: ip
Summary of the method: (§3)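 Female albino mice (20-30 g), 10 animals per dose, dosed intraperitoneally with compound in solution or suspension; compounds tested as salts unless noted. Mortality was recorded over 7 days.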

[5] = In vivo toxicity in mouse after oral administration with 10% aqueous acacia gum; assay type: organism-based
Summary of the method: (§4)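 Female albino mice, 20-30 g. Compound given orally as solution or suspension in 10% aqueous acacia gum, 10 animals per dose. Deaths recorded over 7 days.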

Rattus norvegicus [6] = experiment: Inhibition of mast cell degranulation was assessed in female albino rats at a dose of 61 umol/kg iv; assay type: functional
[7] = In vivo toxic effect was determined in mouse after intraperitoneal administration with 10% aqueous acacia gum; value ranges from 0.96-10.62; assay type: toxicity, organism-based; details: ip; summary of the method: as §3
[8] = In vivo toxic effect was determined in mouse after oral administration with 10% aqueous acacia gum; value ranges from 1.79-2.41; assay type: toxicity, organism-based; summary of the method: as §4
Rattus norvegicus [9] = experiment: Inhibition of mast cell degranulation was assessed in female albino rats at a dose of 43 umol/kg iv; assay type: functional
Rattus norvegicus [10] = experiment: Rat PCA Test(50% inhibition of spot areas)in the female albino rats after (ip) administration in 10% aqueous acacia gum; value ranges from 96-124; assay type: functional; details: read-out: ID50 (the source's name)
Summary of the method: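 Antiserum came from female rats given 1% egg albumin in 0.9% NaCl intramuscularly plus Haemophilus pertussis vaccine (2 × 10^10 organisms) intraperitoneally, and was collected 12 days later. Recipient rats (200-250 g) got it intradermally at a ventral site. After 24 h, groups of 10 received vehicle or compound ip. At 30 min they were challenged iv with 0.3% egg albumin plus 1% Evans blue. Blued skin areas were measured 30 min later.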

Rattus norvegicus [11] = experiment: Rat PCA Test(50% inhibition of spot areas)in the female albino rats after (ip) administration in 10% aqueous acacia gum; assay type: functional; details: read-out: ID50 (the source's name); summary of the method: as §1
[12] = In vivo toxic effect was determined in mouse after oral administration with 10% aqueous acacia gum; value ranges from 0.84-1.62; assay type: toxicity, organism-based; summary of the method: as §4
[13] = In vivo toxic effect was determined in mouse after intraperitoneal administration with 10% aqueous acacia gum; value ranges from 0.43-0.73; assay type: toxicity, organism-based; details: ip; summary of the method: as §3
Rattus norvegicus [14] = experiment: Rat PCA Test(50% inhibition of spot areas)in the female albino rats after (ip) administration in 10% aqueous acacia gum; value ranges from 328-1350; assay type: functional; details: read-out: ID50 (the source's name); summary of the method: as §1
[15] = In vivo toxic effect was determined in mouse after intraperitoneal administration with 10% aqueous acacia gum; value ranges from 3.67-6.20; assay type: toxicity, organism-based; details: ip; summary of the method: as §3
Rattus norvegicus [16] = experiment: Inhibition of mast cell degranulation was assessed in female albino rats at a dose of 28 umol/kg iv; assay type: functional
Rattus norvegicus [17] = experiment: Rat PCA Test(50% inhibition of spot areas)in the female albino rats after oral administration in 10% aqueous acacia gum; value ranges from 30-108; assay type: functional; details: read-out: ID50 (the source's name); summary of the method: as §2
Rattus norvegicus [18] = experiment: Rat PCA Test(50% inhibition of spot areas)in the female albino rats after (ip) administration in 10% aqueous acacia gum; value ranges from 141-206; assay type: functional; details: read-out: ID50 (the source's name); summary of the method: as §1
Mus musculus = experiment: In vivo toxic effect was determined in mouse after intraperitoneal administration with 10% aqueous acacia gum; NA means poorly absorbed; assay type: toxicity, organism-based; details: ip; summary of the method: as §3
Rattus norvegicus [19] = experiment: Rat PCA Test(50% inhibition of spot areas)in the female albino rats after (ip) administration in 10% aqueous acacia gum; value ranges from 25-150; assay type: functional; details: read-out: ID50 (the source's name); summary of the method: as §1
[20] = In vivo toxic effect was determined in mouse after intraperitoneal administration with 10% aqueous acacia gum; value ranges from 0.29-0.60; assay type: toxicity, organism-based; details: ip; summary of the method: as §3
[21] = In vivo toxic effect was determined in mouse after oral administration with 10% aqueous acacia gum; value ranges from 0.86-1.66; assay type: toxicity, organism-based; summary of the method: as §4
Rattus norvegicus [22] = experiment: Inhibition of mast cell degranulation was assessed in female albino rats at a dose of 45 umol/kg iv; assay type: functional
Rattus norvegicus [23] = experiment: Rat PCA Test(50% inhibition of spot areas)in the female albino rats after (ip) administration in 10% aqueous acacia gum; value ranges from 24-51; assay type: functional; details: read-out: ID50 (the source's name); summary of the method: as §1
Rattus norvegicus [24] = experiment: Rat PCA Test(50% inhibition of spot areas)in the female albino rats after oral administration in 10% aqueous acacia gum; value ranges from 13-117; assay type: functional; details: read-out: ID50 (the source's name); summary of the method: as §2
[25] = In vivo toxic effect was determined in mouse after oral administration with 10% aqueous acacia gum; value ranges from 2.50-3.50; assay type: toxicity, organism-based; summary of the method: as §4
[26] = In vivo toxic effect was determined in mouse after intraperitoneal administration with 10% aqueous acacia gum; value ranges from 1-1.40; assay type: toxicity, organism-based; details: ip; summary of the method: as §3

Q: Which inhibition in vivo at 29 µmol/kg (Rattus norvegicus [1]) does the source give for `CC(=O)c1ccccc1NC(=O)CCN1CCN(c2ccccn2)CC1.Cl.Cl` here?
A: 0%

Q: What about the ID75 (Cavia porcellus) of the same compound?
A: 0.89 µM/kg

Q: And the ED50 (Rattus norvegicus [2])?
A: 77 µmol/kg

Q: What about the ED50 (Rattus norvegicus [3]) of the same compound?
A: > 230 µmol/kg

Q: What about the LD50 [4] of the same compound?
A: 2300 µmol/kg

Q: What about the LD50 [5] of the same compound?
A: > 6910 µmol/kg

Q: For `Nc1ccccc1NC(=O)CCN1CCN(c2ccccn2)CC1`, which inhibition in vivo at 61 µmol/kg (Rattus norvegicus [6]) is on record?
A: 26%

Q: And the LD50 [7]?
A: 3200 µmol/kg

Q: What about the LD50 [8] of the same compound?
A: 2080 µmol/kg

Q: With `CNC(=O)Nc1ccc(NC(=O)CCN2CCN(c3ccccn3)CC2)cc1.Cl.Cl` as the compound, how does the inhibition in vivo at 43 µmol/kg (Rattus norvegicus [9]) read?
A: 0%

Q: And the ID75 (Cavia porcellus)?
A: 0.29 µM/kg

Q: What about the ED50 (Rattus norvegicus [10]) of the same compound?
A: 109 µmol/kg

Q: And the ED50 (Rattus norvegicus [3])?
A: > 220 µmol/kg

Q: And the LD50 [5]?
A: > 6500 µmol/kg

Q: Which ID75 (Cavia porcellus) does the source give for `Cl.Cl.O=C(CCN1CCN(c2ccccn2)CC1)Nc1cccc(C(F)(F)F)c1` here?
A: 0.65 µM/kg

Q: And the ED50 (Rattus norvegicus [11])?
A: > 55 µmol/kg

Q: And the LD50 [12]?
A: 1170 µmol/kg

Q: And the LD50 [13]?
A: 560 µmol/kg

Q: For `CCOC(=O)CCN1CCN(c2ccccn2)CC1.Cl.Cl`, which ID75 (Cavia porcellus) is on record?
A: 7.03 µM/kg

Q: And the ED50 (Rattus norvegicus [14])?
A: 665 µmol/kg

Q: What about the LD50 [15] of the same compound?
A: 5080 µmol/kg

Q: Which results are given for `CSc1ccc(NC(=O)CCN2CCN(c3ccccn3)CC2)cc1`?
A: inhibition in vivo at 28 µmol/kg (Rattus norvegicus [16]): 50%; ID75 (Cavia porcellus): 0.17 µM/kg; ED50 (Rattus norvegicus [17]): 57 µmol/kg; ED50 (Rattus norvegicus [18]): 171 µmol/kg; LD50 [5]: > 8400 µmol/kg; LD50 (Mus musculus): Not Active

Q: What does the source list for `CC1CN(c2ccccn2)CCN1CCC(=O)Nc1ccc([N+](=O)[O-])cc1.Cl.Cl` (stereo unspecified)?
A: ED50 (Rattus norvegicus [19]): 61 µmol/kg; LD50 [20]: 420 µmol/kg; LD50 [21]: 1200 µmol/kg

Q: Which results are given for `CC1CN(c2ccccn2)CCN1CCC(=O)Nc1ccc(N)cc1.Cl` (stereo unspecified)?
A: inhibition in vivo at 45 µmol/kg (Rattus norvegicus [22]): 14%; ID75 (Cavia porcellus): 0.59 µM/kg; ED50 (Rattus norvegicus [23]): 35 µmol/kg; ED50 (Rattus norvegicus [24]): 92 µmol/kg; LD50 [25]: 2970 µmol/kg; LD50 [26]: 1190 µmol/kg
